In ChEMBL document CHEMBL3525963, “Tissue distribution and elimination of [14C]apixaban in rats” (Drug Metab Dispos, 2011):

Columns and labels:
Parameters in all cases: dose 5 mg/kg, dosed compound name [14C]-apixaban, route oral
Details in all cases: in vivo
Pancreas [1] = assay: Biodistribution in pregnant Sprague-Dawley rat pancreas at 5 mg/kg, po administered as single dose measured after 48 hrs; type: ADME, organism-based
Procedure, shortened: (§1)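 Pregnant SD rats (270-319 g) were fasted overnight and given one oral gavage of 5 mg/kg (100 μCi/kg) in 0.5% Tween 80 in Labrafil. One rat was euthanized per time point (0.5, 1, 4, 8, 24, 48 h) and the carcass frozen. 40 µm sagittal sections were phosphor-imaged against [14C]glucose standards and results reported as µg eq/g; LLOQ 0.037 µg eq/g.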

Rattus norvegicus [2] = assay: Biodistribution in pregnant Sprague-Dawley rat kidney cortex at 5 mg/kg, po administered as single dose measured after 24 hrs; type: ADME, organism-based
Blood [3] = assay: Biodistribution in pregnant Sprague-Dawley rat blood at 5 mg/kg, po administered as single dose measured after 48 hrs; type: ADME, organism-based
Procedure, shortened: (§2)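 Fasted pregnant SD rats (n=6, 270-319 g) each received one oral gavage dose of [14C]apixaban, 5 mg/kg (100 μCi/kg), in 0.5% Tween 80/Labrafil. One rat was killed at each of 0.5, 1, 4, 8, 24 and 48 h. Carcasses were frozen in hexane/dry ice, cut into 40 µm sagittal sections, exposed to phosphor plates and quantified against [14C]glucose standards as µg eq/g. LLOQ was 0.037 µg eq/g.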

Heart = assay: Biodistribution in male Sprague-Dawley rat heart at 5 mg/kg, po administered as single dose measured after 72 hrs; type: ADME, organism-based
Procedure, shortened: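 Fasted male SD rats (225-252 g) each received one oral gavage dose of [14C]apixaban, 5 mg/kg (100 μCi/kg), in 0.5% Tween 80/Labrafil vehicle. One rat was killed per time point, from 0.5 to 168 h. Frozen carcasses were cut into 40 µm sagittal whole-body sections and read by QWBA phosphor imaging against [14C]glucose calibrants. Results are in µg apixaban eq/g; BLQ <0.037 µg eq/g.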

[4] = Drug level in lactating Sprague-Dawley rat milk at 5 mg/kg, po administered as single dose after 2 hrs; type: ADME, organism-based
Rattus norvegicus [5] = assay: Biodistribution in pregnant Sprague-Dawley rat placenta at 5 mg/kg, po administered as single dose measured after 48 hrs; type: ADME, organism-based; procedure, shortened: as §1
Thymus [6] = assay: Biodistribution in female Sprague-Dawley rat thymus at 5 mg/kg, po administered as single dose measured after 72 hrs; type: ADME, organism-based
Procedure, shortened: (§3)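 Quantitative whole-body autoradiography was run after a single 5 mg/kg (100 μCi/kg) oral gavage to fasted female or pregnant SD rats, one rat per time point. Carcasses were frozen in hexane/dry ice, and 40 µm sagittal sections were dried at −20°C for at least 48 h. Sections were exposed to a phosphor plate alongside [14C]glucose standards (0.001–6.5 µCi/g). Results are µg eq/g, with LLOQ 0.037 µg eq/g.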

Muscle tissue [7] = assay: Biodistribution in female Sprague-Dawley rat muscle at 5 mg/kg, po administered as single dose measured after 24 hrs; type: ADME, organism-based; procedure, shortened: as §3
Rattus norvegicus [8] = assay: Biodistribution in pregnant Sprague-Dawley rat brown fat at 5 mg/kg, po administered as single dose measured after 8 hrs; type: ADME, organism-based, Brown adipose tissue
Blood [9] = assay: Biodistribution in male Sprague-Dawley rat blood at 5 mg/kg, po administered as single dose measured after 0.5 hrs; type: ADME, organism-based
Procedure, shortened: (§4)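 [¹⁴C]Apixaban given by oral gavage at 5 mg/kg (100 μCi/kg) in 0.5% Tween 80 in Labrafil (1.0 mg/mL dosing solution) to rats fasted overnight through 4 h post-dose. One rat per time point; carcass frozen in hexane/dry ice. Quantitative whole-body autoradiography used 40 µm sagittal sections and a phosphor imaging plate calibrated with [¹⁴C]glucose standards (0.001–6.5 μCi/g). Read-out in µg eq apixaban/g; LLOQ 0.037 μg eq/g.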

Muscle tissue [10] = assay: Biodistribution in pregnant Sprague-Dawley rat muscle at 5 mg/kg, po administered as single dose measured after 4 hrs; type: ADME, organism-based
Rattus norvegicus [11] = assay: Biodistribution in fetal liver of pregnant Sprague-Dawley rat at 5 mg/kg, po administered as single dose measured after 1 hr; type: ADME, organism-based
Procedure, shortened: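 Pregnant rats, 270-319 g and fasted overnight, received [14C]apixaban by oral gavage at 100 μCi/kg in 0.5% Tween 80/Labrafil. One dam per time point was euthanized and frozen in hexane/dry ice. Fetal tissue radioactivity was measured by QWBA on 40 µm sagittal sections calibrated with [14C]glucose standards. Values are in µg eq/g, with LLOQ 0.037 μg eq/g.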

Rattus norvegicus [12] = assay: Biodistribution in pregnant Sprague-Dawley rat salivary gland at 5 mg/kg, po administered as single dose measured after 4 hrs; type: ADME, organism-based
Harderian gland = assay: Biodistribution in male Sprague-Dawley rat harderian gland at 5 mg/kg, po administered as single dose measured after 8 hrs; type: ADME, organism-based; procedure, shortened: as §4
[13] = Drug level in lactating Sprague-Dawley rat milk at 5 mg/kg, po administered as single dose after 24 hrs; type: ADME, organism-based
Rattus norvegicus [14] = assay: Biodistribution in fetal liver of pregnant Sprague-Dawley rat at 5 mg/kg, po administered as single dose measured after 48 hrs; type: ADME, organism-based; procedure, shortened: as §2
Rattus norvegicus [15] = assay: Biodistribution in female Sprague-Dawley rat brown fat at 5 mg/kg, po administered as single dose measured after 0.5 hrs; type: ADME, organism-based, Brown adipose tissue
Procedure, shortened: (§5)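 [14C]apixaban (20 μCi/mL in dosing solution) in 0.5% Tween 80 in Labrafil given by oral gavage to fasted female rats, 206-213 g, at 100 μCi/kg. One rat per time point was euthanized and snap-frozen. Sagittal 40 µm whole-body sections were read by QWBA phosphor imaging against [14C]glucose standards. Results are in µg eq apixaban/g, with LLOQ 0.037 μg eq/g.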

Rattus norvegicus [16] = assay: Biodistribution in female Sprague-Dawley rat pituitary gland at 5 mg/kg, po administered as single dose measured after 8 hrs; type: ADME, organism-based; procedure, shortened: as §5
Rattus norvegicus [17] = assay: Biodistribution in female Sprague-Dawley rat bone marrow at 5 mg/kg, po administered as single dose measured after 8 hrs; type: ADME, organism-based; procedure, shortened: as §5
Rattus norvegicus [18] = assay: Biodistribution in pregnant Sprague-Dawley rat salivary gland at 5 mg/kg, po administered as single dose measured after 0.5 hrs; type: ADME, organism-based
Blood [19] = assay: AUC (0 to t) in female Sprague-Dawley rat blood at 5 mg/kg, po administered as single dose; type: ADME, organism-based
Thymus [20] = assay: Biodistribution in female Sprague-Dawley rat thymus at 5 mg/kg, po administered as single dose measured after 4 hrs; type: ADME, organism-based; procedure, shortened: as §4
Pancreas [21] = assay: Biodistribution in pregnant Sprague-Dawley rat pancreas at 5 mg/kg, po administered as single dose measured after 0.5 hrs; type: ADME, organism-based
Spleen [22] = assay: Biodistribution in pregnant Sprague-Dawley rat spleen at 5 mg/kg, po administered as single dose measured after 48 hrs; type: ADME, organism-based; procedure, shortened: as §1
Rattus norvegicus [23] = assay: Biodistribution in male Sprague-Dawley rat salivary gland at 5 mg/kg, po administered as single dose measured after 0.5 hrs; type: ADME, organism-based
Rattus norvegicus [24] = assay: Biodistribution in female Sprague-Dawley rat kidney cortex at 5 mg/kg, po administered as single dose measured after 72 hrs; type: ADME, organism-based; procedure, shortened: as §3
Adrenal gland = assay: Biodistribution in pregnant Sprague-Dawley rat adrenal gland at 5 mg/kg, po administered as single dose measured after 8 hrs; type: ADME, organism-based
Spleen [25] = assay: Biodistribution in female Sprague-Dawley rat spleen at 5 mg/kg, po administered as single dose measured after 0.5 hrs; type: ADME, organism-based; procedure, shortened: as §4
Blood [26] = assay: Biodistribution in male Sprague-Dawley rat blood at 5 mg/kg, po administered as single dose measured after 8 hrs; type: ADME, organism-based; procedure, shortened: as §4

Radiolabel recovery (Pancreas [1]): Not detected assumed BLQ
Radiolabel recovery (Rattus norvegicus [2]): 0.05 ugequiv/g
Radiolabel recovery (Blood [3]): Not detected assumed BLQ
Radiolabel recovery (Heart): Not detected assumed BLQ
Radiolabel recovery [4]: 7.59 µg/mL
Radiolabel recovery (Rattus norvegicus [5]): Not detected assumed BLQ
Radiolabel recovery (Thymus [6]): Not detected assumed BLQ
Radiolabel recovery (Muscle tissue [7]): Not detected assumed BLQ
Radiolabel recovery (Rattus norvegicus [8]): 0.06 ugequiv/g
Radiolabel recovery (Blood [9]): 0.42 ugequiv/g
Radiolabel recovery (Muscle tissue [10]): 0.5 ugequiv/g
Radiolabel recovery (Rattus norvegicus [11]): 0.22 ugequiv/g
Radiolabel recovery (Rattus norvegicus [12]): 1.03 ugequiv/g
Radiolabel recovery (Harderian gland): 0.12 ugequiv/g
Radiolabel recovery [13]: 0.31 µg/mL
Radiolabel recovery (Rattus norvegicus [15]): 0.48 ugequiv/g
Radiolabel recovery (Rattus norvegicus [16]): 0.22 ugequiv/g
Radiolabel recovery (Rattus norvegicus [17]): 0.15 ugequiv/g
Radiolabel recovery (Rattus norvegicus [18]): 0.73 ugequiv/g
AUCt (Blood [19]): 3110 ngequiv.hr/g
Radiolabel recovery (Thymus [20]): 0.3 ugequiv/g
Radiolabel recovery (Pancreas [21]): 0.89 ugequiv/g
Radiolabel recovery (Spleen [22]): Not detected assumed BLQ
Radiolabel recovery (Rattus norvegicus [23]): 0.3 ugequiv/g
Radiolabel recovery (Rattus norvegicus [24]): Not detected assumed BLQ
Radiolabel recovery (Adrenal gland): 0.18 ugequiv/g
Radiolabel recovery (Spleen [25]): 0.29 ugequiv/g
Radiolabel recovery (Blood [26]): 0.08 ugequiv/g
Compound: COc1ccc(-n2nc(C(N)=O)c3c2C(=O)N(c2ccc(N4CCCC[14C]4=O)cc2)CC3)cc1
Radiolabel recovery (Rattus norvegicus [14]): Not sampled as not visualised in autoradiograph
